In ChEMBL document CHEMBL4334458, “Design, synthesis and antibacterial evaluation of novel 15-membered 11a-azahomoclarithromycin derivatives with the 1, 2, 3-triazole side chain” (Eur J Med Chem, 2019):
Values after ≈ are worked out from the molar mass of the structure shown. Active and inactive are the calls of the source. The rule behind the calls is not given here.

Assays:
Pseudomonas aeruginosa = assay: Antibacterial activity against penicillin-susceptible Pseudomonas aeruginosa ATCC 27853 incubated for 24 hrs by broth dilution method; format: functional; details: ATCC 27853, 24 h
Procedure, shortened: (§1)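 CLSI broth microdilution in cation-adjusted Mueller-Hinton broth. Twofold dilutions spanned 0.25–128 or 0.5–256 µg/mL, with CAM and AZM as controls. Log-phase bacteria were added and incubated 24 h at 37 °C. MIC was read by turbidity as the concentration of the last clear well.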

Streptococcus pyogenes [1] = assay: Antibacterial activity against erythromycin-susceptible Streptococcus pyogenes 1 clinical isolate incubated for 24 hrs by broth dilution method; format: functional; procedure, shortened: as §1
Streptococcus pyogenes [2] = assay: Antibacterial activity against erythromycin-resistant Streptococcus pyogenes 2 clinical isolate incubated for 24 hrs by broth dilution method; format: functional
Streptococcus pneumoniae [3] = assay: Ratio of MIC for CAM to MIC for test compound for antibacterial activity against erythromycin-resistant Streptococcus pneumoniae AB11 expressing the ermB and mefA incubated for 24 hrs by broth dilution method; format: functional
Procedure, shortened: (§2)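 Ratio of clarithromycin MIC to compound MIC. Both MICs come from CLSI broth microdilution in cation-adjusted Mueller-Hinton broth with 2-fold dilutions, log-phase inoculum and 24 h at 37 °C, read by turbidity as the last clear well.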

Staphylococcus aureus [4] = assay: Antibacterial activity against methicillin-resistant Staphylococcus aureus ATCC 43300 incubated for 24 hrs by broth dilution method; format: functional; details: ATCC 43300, 24 h
Streptococcus pneumoniae [5] = assay: Antibacterial activity against erythromycin-resistant Streptococcus pneumoniae AB11 expressing the ermB and mefA incubated for 24 hrs by broth dilution method; format: functional
Streptococcus pneumoniae [6] = assay: Antibacterial activity against erythromycin-resistant Streptococcus pneumoniae B1 expressing the ermB incubated for 24 hrs by broth dilution method; format: functional
Staphylococcus aureus [7] = assay: Antibacterial activity against penicillin-resistant Staphylococcus aureus ATCC 31007 incubated for 24 hrs by broth dilution method; format: functional; details: ATCC 31007, 24 h
Streptococcus pyogenes [8] = assay: Ratio of MIC for CAM to MIC for test compound for antibacterial activity against erythromycin-resistant Streptococcus pyogenes 2 clinical isolate incubated for 24 hrs by broth dilution method; format: functional; procedure, shortened: as §2
Staphylococcus aureus [9] = assay: Ratio of MIC for CAM to MIC for test compound for antibacterial activity against penicillin-resistant Staphylococcus aureus ATCC 31007 incubated for 24 hrs by broth dilution method; format: functional; procedure, shortened: as §2
Staphylococcus aureus [10] = assay: Antibacterial activity against erythromycin-susceptible Staphylococcus aureus ATCC 25923 incubated for 24 hrs by broth dilution method; format: functional; details: ATCC 25923, 24 h; procedure, shortened: as §1
Escherichia coli = assay: Antibacterial activity against penicillin-susceptible Escherichia coli ATCC 25922 incubated for 24 hrs by broth dilution method; format: functional; details: ATCC 25922, 24 h; procedure, shortened: as §1
Bacillus subtilis = assay: Antibacterial activity against penicillin-susceptible Bacillus subtilis ATCC 9372 incubated for 24 hrs by broth dilution method; format: functional; details: ATCC 9372, 24 h; procedure, shortened: as §1
Staphylococcus aureus [11] = assay: Ratio of MIC for CAM to MIC for test compound for antibacterial activity against methicillin-resistant Staphylococcus aureus ATCC 43300 incubated for 24 hrs by broth dilution method; format: functional; procedure, shortened: as §2
Streptococcus pneumoniae [12] = assay: Ratio of MIC for CAM to MIC for test compound for antibacterial activity against erythromycin-resistant Streptococcus pneumoniae B1 expressing the ermB incubated for 24 hrs by broth dilution method; format: functional; procedure, shortened: as §2
Streptococcus pneumoniae [13] = assay: Bacteriostatic activity against erythromycin-resistant Streptococcus pneumoniae AB11 expressing the ermB and mefA at 1 to 4 times MIC incubated for 9 to 24 hrs by time-kill curve assay; format: functional, organism-based
Streptococcus pneumoniae [14] = assay: Ratio of MBC to MIC for erythromycin-resistant Streptococcus pneumoniae AB11 expressing the ermB and mefA; format: functional
Streptococcus pneumoniae [15] = assay: Bacteriostatic activity against erythromycin-resistant Streptococcus pneumoniae AB11 expressing the ermB and mefA by time-kill curve assay; format: functional, organism-based
Streptococcus pneumoniae [16] = assay: Bactericidal activity against erythromycin-resistant Streptococcus pneumoniae AB11 expressing the ermB and mefA at 1 to 4 times MIC incubated for up to 9 hrs by time-kill curve assay; format: functional, organism-based
Streptococcus pneumoniae [17] = assay: Bactericidal activity against erythromycin-resistant Streptococcus pneumoniae AB11 expressing the ermB and mefA incubated for 24 hrs followed by re-plating on tryptic soy agar plates for 24 hrs by broth microdilution assay; format: functional
Procedure, shortened: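 Follows the 24 h, 37 °C CAMH broth microdilution MIC plate; contents of clear wells plated onto tryptic soy agar and incubated 24 h at 37 °C; MBC taken as the lowest concentration giving no colonies.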

Staphylococcus aureus [18] = assay: Ratio of MBC to MIC for erythromycin-susceptible Staphylococcus aureus ATCC 25923; format: functional
[19] = Cytotoxicity against human MCF7 cells assessed as viable cells at 64 to 128 ug/ml incubated for 24 hrs by MTT assay relative to control; format: cell-based; details: read-out: Activity
Procedure, shortened: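 MCF-7 cells were seeded at 10^4 cells/well and allowed to settle overnight. Compound was added for 24 h, with CAM as control and DMSO as vehicle control. MTT (5 mg/mL stock) was then added for 4 h at 37 °C, formazan dissolved in DMSO for 10 min, and absorbance read at 570 nm. Read-out was percent viable cells.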

Staphylococcus aureus [20] = assay: Bactericidal activity against erythromycin-susceptible Staphylococcus aureus ATCC 25923 incubated for 24 hrs followed by re-plating on tryptic soy agar plates for 24 hrs by broth microdilution assay; format: functional; details: ATCC 25923, 24 h
Procedure, shortened: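 Built on the broth microdilution MIC set-up (CAMH, 24 h, 37 °C). After 24 h, contents of clear wells were plated on tryptic soy agar and incubated 24 h at 37 °C. MBC was taken as the lowest concentration giving no colonies.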

SMILES	MIC (Pseudomonas aeruginosa)	MIC (Streptococcus pyogenes [1])	MIC (Streptococcus pyogenes [2])	Ratio (Streptococcus pneumoniae [3])	MIC (Staphylococcus aureus [4])	MIC (Streptococcus pneumoniae [5])	MIC (Streptococcus pneumoniae [6])	MIC (Staphylococcus aureus [7])	Ratio (Streptococcus pyogenes [8])	Ratio (Staphylococcus aureus [9])	MIC (Staphylococcus aureus [10])	MIC (Escherichia coli)	MIC (Bacillus subtilis)	Ratio (Staphylococcus aureus [11])	Ratio (Streptococcus pneumoniae [12])	Ratio (Streptococcus pneumoniae [14])	MBC (Streptococcus pneumoniae [17])	Ratio (Staphylococcus aureus [18])	MBC (Staphylococcus aureus [20])	further results
CCCCc1ccc(-c2cn(C[C@H]3COC(=O)[C@H](C)[C@@H](O[C@H]4C[C@@](C)(OC)[C@@H](O)[C@H](C)O4)[C@H](C)[C@@H](O[C@@H]4O[C@H](C)C[C@H](N(C)C)[C@H]4O)[C@](C)(OC)C[C@@H](C)[C@H](O)[C@H](C)CN3C)nn2)cc1	> 128 µg/mL	4 µg/mL (≈ 4.36 µM)	16 µg/mL (≈ 17.4 µM)	8 - 16	> 256 µg/mL	16 µg/mL (≈ 17.4 µM)	> 256 µg/mL	16 µg/mL (≈ 17.4 µM)	8 - 16	8 - 16	16 µg/mL (≈ 17.4 µM)	> 128 µg/mL	8 µg/mL (≈ 8.71 µM)	–	–	–	–	–	–	–
CO[C@]1(C)C[C@@H](C)[C@H](O)[C@H](C)CN(C)C[C@@H](COCc2cn(-c3ccc(C(C)C)cc3)nn2)OC(=O)[C@H](C)[C@@H](O[C@H]2C[C@@](C)(OC)[C@@H](O)[C@H](C)O2)[C@H](C)[C@H]1O[C@@H]1O[C@H](C)C[C@H](N(C)C)[C@H]1O	128 µg/mL (≈ 137 µM)	4 µg/mL (≈ 4.28 µM)	16 µg/mL (≈ 17.1 µM)	8 - 16	32 µg/mL (≈ 34.3 µM)	16 µg/mL (≈ 17.1 µM)	16 µg/mL (≈ 17.1 µM)	32 µg/mL (≈ 34.3 µM)	8 - 16	8 - 16	4 µg/mL (≈ 4.28 µM)	64 µg/mL (≈ 68.5 µM)	1 µg/mL (≈ 1.07 µM)	8 - 16	8 - 16	–	–	–	–	–
CCCCc1ccc(-c2cn(C[C@@H]3CN(C)C[C@@H](C)[C@@H](O)[C@H](C)C[C@@](C)(OC)[C@H](O[C@@H]4O[C@H](C)C[C@H](N(C)C)[C@H]4O)[C@@H](C)[C@H](O[C@H]4C[C@@](C)(OC)[C@@H](O)[C@H](C)O4)[C@@H](C)C(=O)O3)nn2)cc1	> 128 µg/mL	8 µg/mL (≈ 8.71 µM)	8 µg/mL (≈ 8.71 µM)	–	8 µg/mL (≈ 8.71 µM)	8 µg/mL (≈ 8.71 µM)	64 µg/mL (≈ 69.7 µM)	8 µg/mL (≈ 8.71 µM)	–	–	8 µg/mL (≈ 8.71 µM)	> 128 µg/mL	32 µg/mL (≈ 34.8 µM)	–	–	8	64 µg/mL (≈ 69.7 µM)	–	–	Activity (Streptococcus pneumoniae [13]): Active; Activity (Streptococcus pneumoniae [15]): Dose-dependent effect; Activity (Streptococcus pneumoniae [16]): Active
COc1cccc(-n2cc(COC[C@H]3CN(C)C[C@@H](C)[C@@H](O)[C@H](C)C[C@@](C)(OC)[C@H](O[C@@H]4O[C@H](C)C[C@H](N(C)C)[C@H]4O)[C@@H](C)[C@H](O[C@H]4C[C@@](C)(OC)[C@@H](O)[C@H](C)O4)[C@@H](C)C(=O)O3)nn2)c1	32 µg/mL (≈ 34.7 µM)	0.5 µg/mL (≈ 0.542 µM)	128 µg/mL (≈ 139 µM)	–	> 256 µg/mL	128 µg/mL (≈ 139 µM)	> 256 µg/mL	> 256 µg/mL	–	–	≤ 0.25 µg/mL	64 µg/mL (≈ 69.4 µM)	≤ 0.25 µg/mL	–	–	–	–	>512	> 128 µg/mL	viability at 24 h [19]: 60%
CCCc1ccc(-n2cc(COC[C@@H]3CN(C)C[C@@H](C)[C@@H](O)[C@H](C)C[C@@](C)(OC)[C@H](O[C@@H]4O[C@H](C)C[C@H](N(C)C)[C@H]4O)[C@@H](C)[C@H](O[C@H]4C[C@@](C)(OC)[C@@H](O)[C@H](C)O4)[C@@H](C)C(=O)O3)nn2)cc1	> 128 µg/mL	4 µg/mL (≈ 4.28 µM)	32 µg/mL (≈ 34.3 µM)	8 - 16	16 µg/mL (≈ 17.1 µM)	8 µg/mL (≈ 8.56 µM)	16 µg/mL (≈ 17.1 µM)	32 µg/mL (≈ 34.3 µM)	8 - 16	8 - 16	4 µg/mL (≈ 4.28 µM)	64 µg/mL (≈ 68.5 µM)	1 µg/mL (≈ 1.07 µM)	8 - 16	8 - 16	8	64 µg/mL (≈ 68.5 µM)	–	–	–
CC[C@H]1OC(=O)[C@H](C)[C@@H](O[C@H]2C[C@@](C)(OC)[C@@H](O)[C@H](C)O2)[C@H](C)[C@@H](O[C@@H]2O[C@H](C)C[C@H](N(C)C)[C@H]2O)[C@](C)(OC)C[C@@H](C)C(=O)[C@H](C)[C@@H](O)[C@]1(C)O [CLARITHROMYCIN]	32 µg/mL (≈ 42.8 µM)	≤ 0.03 µg/mL	256 µg/mL (≈ 342 µM)	–	> 256 µg/mL	128 µg/mL (≈ 171 µM)	> 256 µg/mL	> 256 µg/mL	–	–	≤ 0.25 µg/mL	128 µg/mL (≈ 171 µM)	≤ 0.25 µg/mL	–	–	1	128 µg/mL (≈ 171 µM)	>512	128 µg/mL (≈ 171 µM)	–
